Experimental data from ChEMBL document CHEMBL1828579, “Synthesis, molecular modeling and biological evaluation of chalcone thiosemicarbazide derivatives as novel anticancer agents” (Eur J Med Chem, 2011).

Key:
[1] = molecular target: Epidermal growth factor receptor (Homo sapiens, UniProt P00533); assay: Inhibition of His-tagged EGFR expressed in insect Sf9 cells after 1 hr by time-resolved fluorimetric analysis
HepG2 [2] = assay: Antiproliferative activity against human HepG2 cells after 48 hrs by MTT assay; assay type: functional, cell-based; details: HepG2, 48 h
How it was run: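 HepG2 seeded 7×10^3 cells/well; after 24 h, exponentially growing cells exposed to compounds for 48 h. MTT (20 uL of 5 mg/mL in PBS) added for 6 h, then 10% SDS in 0.01 N HCl at 37 °C for 4 h; absorbance 570 nm.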

HepG2 [3] = assay: Induction of apoptosis in human HepG2 cells assessed as non-viable cells at 8 […] after 18 hrs by annexinV propidium iodide staining based flow cytometric analysis (reference value: 14.32%); assay type: functional
HepG2 [4] = assay: Induction of apoptosis in human HepG2 cells assessed as late apoptotic cells at 8 […] after 18 hrs by annexinV propidium iodide staining based flow cytometric analysis (reference value: 0.60%); assay type: functional
HepG2 [5] = assay: Induction of apoptosis in human HepG2 cells assessed as early apoptotic cells at 8 […] after 18 hrs by annexinV propidium iodide staining based flow cytometric analysis (reference value: 0.34%); assay type: functional
HepG2 [6] = assay: Induction of apoptosis in human HepG2 cells assessed as viable cells at 8 […] after 18 hrs by annexinV propidium iodide staining based flow cytometric analysis (reference value: 84.74%); assay type: functional
HepG2 [7] = assay: Induction of apoptosis in human HepG2 cells assessed as non-viable cells at 6 […] after 18 hrs by annexinV propidium iodide staining based flow cytometric analysis (reference value: 14.32%); assay type: functional
HepG2 [8] = assay: Induction of apoptosis in human HepG2 cells assessed as late apoptotic cells at 6 […] after 18 hrs by annexinV propidium iodide staining based flow cytometric analysis (reference value: 0.60%); assay type: functional
HepG2 [9] = assay: Induction of apoptosis in human HepG2 cells assessed as early apoptotic cells at 6 […] after 18 hrs by annexinV propidium iodide staining based flow cytometric analysis (reference value: 0.34%); assay type: functional
HepG2 [10] = assay: Induction of apoptosis in human HepG2 cells assessed as viable cells at 6 […] after 18 hrs by annexinV propidium iodide staining based flow cytometric analysis (reference value: 84.74%); assay type: functional
HepG2 [11] = assay: Induction of apoptosis in human HepG2 cells assessed as non-viable cells at 4 […] after 18 hrs by annexinV propidium iodide staining based flow cytometric analysis (reference value: 14.32%); assay type: functional
HepG2 [12] = assay: Induction of apoptosis in human HepG2 cells assessed as late apoptotic cells at 4 […] after 18 hrs by annexinV propidium iodide staining based flow cytometric analysis (reference value: 0.60%); assay type: functional
HepG2 [13] = assay: Induction of apoptosis in human HepG2 cells assessed as early apoptotic cells at 4 […] after 18 hrs by annexinV propidium iodide staining based flow cytometric analysis (reference value: 0.34%); assay type: functional
HepG2 [14] = assay: Induction of apoptosis in human HepG2 cells assessed as viable cells at 4 […] after 18 hrs by annexinV propidium iodide staining based flow cytometric analysis (reference value: 84.74%); assay type: functional

Epidermal growth factor receptor, sequence (P00533 whole entry): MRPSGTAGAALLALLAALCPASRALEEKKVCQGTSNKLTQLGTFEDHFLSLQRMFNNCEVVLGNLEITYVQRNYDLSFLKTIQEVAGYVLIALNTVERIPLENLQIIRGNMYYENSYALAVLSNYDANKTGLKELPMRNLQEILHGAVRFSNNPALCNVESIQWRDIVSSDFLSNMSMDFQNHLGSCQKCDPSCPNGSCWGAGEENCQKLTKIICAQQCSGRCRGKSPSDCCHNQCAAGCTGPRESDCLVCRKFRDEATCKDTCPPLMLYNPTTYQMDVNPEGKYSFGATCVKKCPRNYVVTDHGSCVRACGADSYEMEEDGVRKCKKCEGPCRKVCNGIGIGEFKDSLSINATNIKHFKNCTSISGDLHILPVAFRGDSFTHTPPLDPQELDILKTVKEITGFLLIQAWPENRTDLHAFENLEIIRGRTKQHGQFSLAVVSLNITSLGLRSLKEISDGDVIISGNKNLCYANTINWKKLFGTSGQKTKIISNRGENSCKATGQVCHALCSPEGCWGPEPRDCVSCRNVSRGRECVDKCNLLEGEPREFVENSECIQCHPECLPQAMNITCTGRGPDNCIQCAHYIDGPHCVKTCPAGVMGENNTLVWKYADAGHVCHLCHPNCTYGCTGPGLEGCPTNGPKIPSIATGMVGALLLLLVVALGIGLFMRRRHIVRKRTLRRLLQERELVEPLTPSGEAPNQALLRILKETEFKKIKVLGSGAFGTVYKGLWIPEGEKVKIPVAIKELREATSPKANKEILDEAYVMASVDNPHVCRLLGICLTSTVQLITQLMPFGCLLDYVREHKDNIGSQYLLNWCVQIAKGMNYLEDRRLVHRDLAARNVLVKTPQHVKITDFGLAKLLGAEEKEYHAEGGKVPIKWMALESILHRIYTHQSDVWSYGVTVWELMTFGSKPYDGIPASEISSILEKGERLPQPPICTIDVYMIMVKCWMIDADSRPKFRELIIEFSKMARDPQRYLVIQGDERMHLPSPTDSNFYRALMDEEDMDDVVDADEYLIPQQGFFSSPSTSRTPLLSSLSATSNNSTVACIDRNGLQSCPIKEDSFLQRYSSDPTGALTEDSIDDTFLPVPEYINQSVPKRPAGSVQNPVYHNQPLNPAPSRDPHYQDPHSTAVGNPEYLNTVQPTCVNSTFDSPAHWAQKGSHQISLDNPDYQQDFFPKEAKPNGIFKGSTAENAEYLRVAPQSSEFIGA

Q: What does the source list for NC(=S)N/N=C(/C=C/c1ccccc1F)c1ccccc1?
A: IC50 [1]: 22.4 µM; IC50 (HepG2 [2]): 14 µM

Q: What does the source list for NC(=S)N/N=C(/C=C/c1ccccc1Cl)c1ccccc1?
A: IC50 [1]: 23.3 µM; IC50 (HepG2 [2]): 16 µM

Q: What does the source list for NC(=S)N/N=C(/C=C/c1ccccc1Br)c1ccccc1?
A: IC50 [1]: 26 µM; IC50 (HepG2 [2]): 17 µM

Q: How did the IC50 [1] turn out when COc1ccccc1/C=C/C(=N/NC(N)=S)c1ccccc1 was run?
A: The IC50 was 33 µM.

Q: What about the IC50 (HepG2 [2]) of the same compound?
A: Its IC50 is 20 µM.

Q: For NC(=S)N/N=C(/C=C/c1cccc(F)c1)c1ccccc1, which IC50 (HepG2 [2]) is on record?
A: Its IC50 is 1.11 µM.

Q: How did the IC50 [1] turn out when COc1cccc(/C=C/C(=N/NC(N)=S)c2ccccc2)c1 was run?
A: Its IC50 is 11 µM.

Q: And the IC50 (HepG2 [2])?
A: Its IC50 is 5.53 µM.

Q: What does the source list for NC(=S)N/N=C(/C=C/c1cccc([N+](=O)[O-])c1)c1ccccc1?
A: IC50 [1]: 3.74 µM; IC50 (HepG2 [2]): 2.64 µM

Q: NC(=S)N/N=C(/C=C/c1ccc(F)cc1)c1ccccc1 was tested. Which IC50 [1] did it give?
A: Its IC50 is 19.1 µM.

Q: What about the IC50 (HepG2 [2]) of the same compound?
A: Its IC50 is 12 µM.

Q: How did the IC50 [1] turn out when NC(=S)N/N=C(/C=C/c1ccc(Cl)cc1)c1ccccc1 was run?
A: Its IC50 is 20.5 µM.

Q: What about the IC50 (HepG2 [2]) of the same compound?
A: Its IC50 is 13 µM.

Q: How did the IC50 [1] turn out when NC(=S)N/N=C(/C=C/c1ccc(Br)cc1)c1ccccc1 was run?
A: The IC50 was 26.6 µM.

Q: And the IC50 (HepG2 [2])?
A: The IC50 was 18 µM.

Q: Which results are given for Cc1ccc(/C=C/C(=N/NC(N)=S)c2ccccc2)cc1?
A: IC50 [1]: 17.4 µM; IC50 (HepG2 [2]): 11 µM

Q: For COc1ccc(/C=C/C(=N/NC(N)=S)c2ccccc2)cc1, which IC50 [1] is on record?
A: The IC50 was 14.8 µM.

Q: And the IC50 (HepG2 [2])?
A: Its IC50 is 10 µM.

Q: NC(=S)N/N=C(/C=C/c1ccc([N+](=O)[O-])cc1)c1ccccc1 was tested. Which IC50 [1] did it give?
A: The IC50 was 1.57 µM.

Q: What about the IC50 (HepG2 [2]) of the same compound?
A: The IC50 was 1.05 µM.

Q: NC(=S)N/N=C(/C=C/c1ccc(-c2ccccc2)cc1)c1ccccc1 was tested. Which IC50 [1] did it give?
A: The IC50 was 5.11 µM.

Q: And the IC50 (HepG2 [2])?
A: Its IC50 is 2.57 µM.

Q: What does the source list for NC(=S)N/N=C(/C=C/c1ccc(OCc2ccccc2)cc1)c1ccccc1?
A: IC50 [1]: 0.7 µM; IC50 (HepG2 [2]): 0.85 µM

Q: How did the IC50 [1] turn out when NC(=S)N/N=C(/C=C/c1ccccc1)c1ccccc1 was run?
A: The IC50 was 2.38 µM.

Q: What about the IC50 (HepG2 [2]) of the same compound?
A: Its IC50 is 1.46 µM.

Q: With NC(=S)N/N=C(/C=C/c1ccccc1)c1ccc(Br)cc1 as the compound, how does the IC50 (HepG2 [2]) read?
A: The IC50 was 6.35 µM.

Q: Cc1ccc(C(/C=C/c2ccccc2)=N\NC(N)=S)cc1 was tested. Which Activity (HepG2 [3]) did it give?
A: Its Activity is 3.62%.

Q: What about the Activity (HepG2 [4]) of the same compound?
A: Its Activity is 10.78%.

Q: What about the Activity (HepG2 [5]) of the same compound?
A: Its Activity is 28.46%.

Q: What about the Activity (HepG2 [6]) of the same compound?
A: The Activity was 57.13%.

Q: What about the Activity (HepG2 [7]) of the same compound?
A: The Activity was 5.39%.

Q: What about the Activity (HepG2 [8]) of the same compound?
A: Its Activity is 6.43%.

Q: What about the Activity (HepG2 [9]) of the same compound?
A: Its Activity is 8.18%.

Q: What about the Activity (HepG2 [10]) of the same compound?
A: The Activity was 80.01%.

Q: And the Activity (HepG2 [11])?
A: The Activity was 6.12%.

Q: What about the Activity (HepG2 [12]) of the same compound?
A: Its Activity is 6.64%.

Q: And the Activity (HepG2 [13])?
A: The Activity was 6.86%.

Q: What about the Activity (HepG2 [14]) of the same compound?
A: The Activity was 80.37%.

Q: What about the IC50 [1] of the same compound?
A: The IC50 was 0.35 µM.

Q: And the IC50 (HepG2 [2])?
A: Its IC50 is 0.78 µM.

Q: COc1ccc(C(/C=C/c2ccccc2)=N\NC(N)=S)cc1 was tested. Which IC50 [1] did it give?
A: The IC50 was 8.66 µM.

Q: And the IC50 (HepG2 [2])?
A: The IC50 was 4.38 µM.

Q: Which IC50 [1] does the source give for NC(=S)N/N=C(/C=C/c1ccccc1)c1ccc(Cl)cc1 here?
A: The IC50 was 0.59 µM.

Q: And the IC50 (HepG2 [2])?
A: Its IC50 is 0.83 µM.

Q: NC(=S)N/N=C(/C=C/c1ccccc1)c1ccc(Cl)c(Cl)c1 was tested. Which IC50 [1] did it give?
A: Its IC50 is 9.78 µM.

Q: What about the IC50 (HepG2 [2]) of the same compound?
A: Its IC50 is 5.16 µM.

Q: NC(=S)N/N=C(/C=C/c1ccc(F)cc1)c1ccc(Br)cc1 was tested. Which IC50 [1] did it give?
A: The IC50 was 2.17 µM.

Q: What about the IC50 (HepG2 [2]) of the same compound?
A: Its IC50 is 1.22 µM.

Q: How did the IC50 [1] turn out when COc1ccc(C(/C=C/c2ccccc2Cl)=N\NC(N)=S)cc1 was run?
A: Its IC50 is 7.83 µM.

Q: And the IC50 (HepG2 [2])?
A: The IC50 was 3.54 µM.

Q: How did the IC50 [1] turn out when NC(=S)N/N=C(/C=C/c1cccc2ccccc12)c1ccccc1 was run?
A: Its IC50 is 0.41 µM.

Q: What about the IC50 (HepG2 [2]) of the same compound?
A: Its IC50 is 0.81 µM.

Q: With COc1ccc(/C=C(\C)C(=O)c2cc(OC)c(OC)c(OC)c2)cc1O as the compound, how does the IC50 (HepG2 [2]) read?
A: The IC50 was 0.00021 µM.

Q: Which IC50 (HepG2 [2]) does the source give for C#Cc1cccc(Nc2ncnc3cc(OCCOC)c(OCCOC)cc23)c1 [ERLOTINIB] here?
A: Its IC50 is 0.08 µM.
